Experimental data: article PMC5766731 (Clinical Pharmacokinetics, 2017)

Experiments:
[1] = Part III safety assessment; type: in vivo, human
Summary of the method: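 Safety monitored under ICH-GCP in each part (single 10–300 mg; alternate-day 100–300 mg; 150 mg fasted/fed crossover). Assessments: adverse events coded with MedDRA version 18.0, clinical examinations, frequent vital signs, 12-lead ECGs, clinical laboratory tests, and continuous ECG for 24 h post-dose in parts I and II. Post-dose vs baseline compared by paired two-sided t test, α = 0.05.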

serum EPO levels = conditions: acute pharmacodynamic animal model; cited from earlier work

O=C(O)CNC(=O)c1c(O)c2ccccc2n(OCC2CC2)c1=O [ZYAN1]
Adverse events (Test) ([1]; Food and sex effect 150 mg panel): Palpitation, cellulitis, back pain, musculoskeletal pain, head discomfort, headache (2), folliculitis, cellulitis
total AEs reported ([1]; part III crossover, 150 mg): 11
serum EPO levels (serum EPO levels): dose-related increase
